Experiments:
Trypanosoma cruzi [1] = assay: Antitrypanosomal activity against bloodstream forms of Trypanosoma cruzi Y isolated from parasite infected Albino Swiss mouse assessed as induction of parasite lysis incubated for 24 hrs by Neubauer chamber based cell counting method; assay type: functional, organism-based
How it was run: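 Bloodstream trypomastigotes were taken from infected mice at peak parasitemia by differential centrifugation and resuspended at 10x10^6 cells/mL in DMES medium. They were mixed 1:1 with compound at twice the final concentration, with DMSO final ≤0.1%, and incubated at 37°C for 24 h. Benznidazole was the control. Counts were made in a Neubauer chamber, giving IC50/24 h as the concentration causing 50% parasite lysis.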

[2] = Selectivity index, ratio of LC50 for cytotoxicity against Swiss albino mouse peritoneal macrophages to IC50 for Antitrypanosomal activity against bloodstream forms of Trypanosoma cruzi Y isolated from parasite infected Albino Swiss mouse; assay type: toxicity; conditions: read-out: Ratio LC50/IC50
[3] = Cytotoxicity against Swiss albino mouse peritoneal macrophages after 24 hrs by PrestoBlue dye based assay; assay type: cell-based, Peritoneal macrophage; conditions: read-out: LC50
Trypanosoma cruzi [4] = assay: Potency index, ratio of juglone IC50 to compound IC50 for antitrypanosomal activity against bloodstream forms of Trypanosoma cruzi Y isolated from parasite infected Albino Swiss mouse; assay type: functional

Row | Compound | IC50 (Trypanosoma cruzi [1]) | selectivity ratio [2] | CC50 at 24 h [3] | Ratio (Trypanosoma cruzi [4])
1 | COc1cccc2c1C(=O)C=CC2=O | 1.02 µM | – | – | –
2 | CC(=O)Oc1cccc2c1C(=O)C=CC2=O | 0.16 µM | – | – | –
3 | CC(C)(C)C1=CC(=O)C(Br)=CC1=O | 14.1 µM | 3 | 42.3 µM | –
4 | COC1=C(I)C(=O)C(I)=C(OC)C1=O | 1.94 µM | – | 27.7 µM | –
5 | O=C1C=CC(=O)C([Se]c2ccccc2)=C1 | 16 µM | 0.86 | 13.8 µM | –
6 | Nc1c(I)ccc2c1C(=O)C=CC2=O | 0.56 µM | 23.4 | 13.1 µM | –
7 | COc1ccc2c(c1I)C(=O)C=CC2=O | 1.17 µM | 12.1 | 14.2 µM | –
8 | O=C1C=C(I)C(=O)c2ccccc21 | 1.79 µM | 8.2 | 14.7 µM | –
9 | CC1=CC(=O)c2c(ccc(I)c2O)C1=O | 0.99 µM | 15.8 | 15.7 µM | –
10 | O=C1C=CC(=O)c2c(O)c(I)cc(I)c21 | 24.8 µM | > 5.1 | > 100 µM | –
11 | O=C1C=CC(=O)c2c(C#Cc3ccccc3)cccc21 | 2.2 µM | 5.7 | 12.5 µM | –
12 | O=C1C=C(Br)C(=O)C(Cl)=C1Cl | 15.4 µM | > 6.5 | > 100 µM | –
13 | Cc1cc(I)c2c(c1)C(=O)C=CC2=O | 0.49 µM | 24.7 | 12.1 µM | –
14 | O=C1C=CC(=O)c2c(I)ccc(I)c21 | 0.22 µM | – | 12.9 µM | –
15 | CCOC(=O)/C=C/c1cccc2c1C(=O)C=CC2=O | 6.03 µM | 2.1 | 12.7 µM | –
16 | O=C1C(Cl)=C(Cl)C(=O)c2c(I)cccc21 | 7.26 µM | 3.8 | 27.8 µM | –
17 | CC(C)(C)C1=CC(=O)C(I)=CC1=O | 12.8 µM | 2.8 | 35.9 µM | –
18 | CC(=O)Oc1cccc2c1C(=O)C(Br)=CC2=O | 0.85 µM | – | – | –
19 | COC1=C(I)C(=O)C=CC1=O | 23.9 µM | 1.4 | 32.6 µM | –
20 | COc1cc2c(c(I)c1OC)C(=O)C=CC2=O | 1.62 µM | 7.5 | 12.2 µM | –

Row | Compound | IC50 (Trypanosoma cruzi [1]) | selectivity ratio [2] | CC50 at 24 h [3] | Ratio (Trypanosoma cruzi [4])
21 | COC(=O)c1ccc(I)c2c1C(=O)C=CC2=O | 1.61 µM | 8.7 | 13.9 µM | –
22 | COc1c(I)ccc2c1C(=O)C=C(C)C2=O | 4.06 µM | 6.1 | 24.7 µM | –
23 | O=C1C(Br)=CC(=O)c2c(I)cccc21 | 1.38 µM | 8.8 | 12.2 µM | 4.7
24 | COc1c(I)ccc2c1C(=O)C=CC2=O | 1.35 µM | 9.8 | 13.3 µM | –
25 | O=C1C=CC(=O)c2c1ccc(I)c2O | 42 µM | > 4.6 | > 100 µM | –
26 | CC1=C(C)C(=O)C(I)=CC1=O | 10.1 µM | 1.5 | 15.4 µM | –
27 | O=C1C=CC(=O)C(Br)=C1 | 21.5 µM | 1.6 | 34.4 µM | –
28 | O=C1C=C(I)C(=O)C(Cl)=C1Cl | 27 µM | > 4.7 | > 100 µM | –
29 | O=C1C=C([Se]c2ccccc2)C(=O)c2ccccc21 | 1.13 µM | 11.2 | 12.7 µM | –
30 | O=C1C=CC(=O)c2c(/C=C/c3ccccc3)cccc21 | 0.19 µM | 62.5 | 11.9 µM | –
31 | O=C1C=CC(=O)c2c(I)cccc21 | 0.59 µM | 19.5 | 11.5 µM | –
32 | O=C1C=C([Se]c2ccccc2)C(=O)C=C1[Se]c1ccccc1 | 83.4 µM | > 1.2 | > 100 µM | –
33 | O=C1C(Br)=C(Br)C(=O)c2c(I)cccc21 | 2.25 µM | 5.3 | 11.8 µM | –
34 | O=C1C=CC(=O)C(I)=C1 | 60.6 µM | – | 86 µM | –
35 | O=C1C=CC(=O)c2c1cccc2-c1ccccc1 | 1.24 µM | 10.2 | 12.7 µM | 5.2
36 | COc1ccc(I)c2c1C(=O)C=CC2=O | 3.54 µM | 3.8 | 13.6 µM | –
37 | O=C1C=C(Br)C(=O)c2ccccc21 [2-Bromo-1,4-naphthoquinone] | 1.37 µM | – | – | –
38 | O=C(Cn1ccnc1[N+](=O)[O-])NCc1ccccc1 [BENZNIDAZOLE] | 9.68 µM | > 413 | > 4000 µM | –
39 | O=C1C=CC(=O)c2c(O)cccc21 [JUGLONE] | 6.51 µM | – | – | –
40 | CC1=CC(=O)c2c(O)cccc2C1=O [PLUMBAGIN] | 1.38 µM | – | – | –
